Our source for the Activity values is ChEMBL document CHEMBL1159045, “Design and pharmacophore modeling of biaryl methyl eugenol analogs as breast cancer invasion inhibitors” (Bioorg Med Chem, 2010).

Data set [1] has as its system MDA-MB-231. As to the kind of experiment: Cytotoxicity against human MDA-MB-231 cells at 10 to 50 uM after 75 hrs by MTT assay. The data set is classed as cell-based. As to conditions: mda-mb-231, 72 h, in the assay text read “72 hrs” for “75 hrs”. The method, boiled down: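 MDA-MB-231 seeded at 15,000 cells/well and stabilized 24 h at 37 °C, 5% CO2. Triplicate doses applied for 72 h at 37 °C, 5% CO2, 85% humidity. MTT (2.5 mg/mL) added for 4 h, then formazan dissolved overnight at rt in the dark with detergent reagent. OD at 570 nm against a cell-free blank; cells/well from calibration curve. Colchicine positive control, DMSO vehicle.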
A general note: Formazan colour is commonly taken as a measure of viable cells.

Data set [2] deals with MDA-MB-231. Description: Antiinvasive activity in human MDA-MB-231 cells assessed as cell invasion at 4 uM by BME cell invasion assay. The data set is classed as functional. The method, boiled down: (§1)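 Cultrex 96-well BME invasion kit, Boyden-type chamber with 8 µm PET membrane coated with basement membrane extract; MDA-MB-231 cells exposed to 1–4 μM for 24 h, 10% FBS as chemoattractant in the lower chamber. Invaded cells labelled with calcein-AM and read at ex 485/em 520 nm. RFU converted to cell number by standard curve. % invasion = cells through BME / cells migrating through uncoated membrane. Colchicine as positive control, DMSO vehicle.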

Another data set has as its system MCF7. As to the kind of experiment: Cytotoxicity against human MCF7 cells at 10 to 50 uM after 75 hrs by MTT assay. The data set is classed as cell-based. As to conditions: mcf7, 72 h, in the assay text read “72 hrs” for “75 hrs”. The method, boiled down: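 MCF-7 seeded at 12,000 cells/well and stabilized 24 h at 37 °C, 5% CO2. Treated in triplicate for 72 h at 37 °C, 5% CO2, 85% humidity. MTT (2.5 mg/mL) added for 4 h, then formazan dissolved in isopropanol overnight at rt in the dark. OD read at 570 nm against a cell-free blank; cell number from calibration curve. Colchicine positive control, DMSO vehicle.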

The test system of data set [3] is MDA-MB-231. As to the kind of experiment: Antiinvasive activity in human MDA-MB-231 cells by BME cell invasion assay. The format is functional, cell-based. Put shortly: as §1
Data set [4] concerns MDA-MB-231. Description: Antiinvasive activity in human MDA-MB-231 cells assessed as cell invasion at 2 uM by BME cell invasion assay. The data set is classed as functional. Put shortly:
as §1

For the molecule `COc1ccc(C/C=C\c2ccccc2OC(C)=O)cc1OC`, the Activity result in the data set on MDA-MB-231 [1] was “Non-toxic”; in the data set with MDA-MB-231 [2], 9%; in the data set with MCF7, “Non-toxic”; in the data set with MDA-MB-231 [3], “Dose-dependent effect”.
In the case of `COc1ccc(/C=C\Cc2c(C)cccc2C)cc1OC`, the Activity entry in the data set with MDA-MB-231 [1] is “Non-toxic”; with MDA-MB-231 [3], “Dose-dependent effect”.
For `COc1ccccc1C/C=C/c1ccc(OC)c(OC)c1`, in that order: “Non-toxic” and “Dose-dependent effect”.
For `COc1ccc(C(=O)CCc2cc(OC)c(OC)c(OC)c2)cc1OC`, in that order: “Non-toxic” and “Dose-dependent effect”.
As for `COc1ccc(/C=C/Cc2ccccc2OC(C)=O)cc1OC`, the Activity result in the data set on MDA-MB-231 [1] is “Non-toxic”; with MCF7, “Non-toxic”; in the data set on MDA-MB-231 [3], “Dose-dependent effect”.
Take `C=C(Cc1ccc(OC)c(OC)c1)c1cc(OC)c(OC)c(OC)c1`: the Activity result with MDA-MB-231 [1] was “Non-toxic”; in the data set on MDA-MB-231 [3], “Dose-dependent effect”.
Take `COc1cc2c(c(OC)c1OC)-c1ccc(OC)c(=O)cc1[C@@H](NC(C)=O)CC2` [COLCHICINE]: in the data set with MDA-MB-231 [2], the Activity was 8.9%.
Turning to `COc1ccc(C/C=C/c2ccc(OC)c(OC)c2)cc1`, the Activity result is “Non-toxic” with MDA-MB-231 [1] and “Dose-dependent effect” in the data set on MDA-MB-231 [3].
The matching figures for `COc1ccc(C/C=C/c2cc(OC)c(OC)c(OC)c2)cc1OC`: “Non-toxic” and “Dose-dependent effect”.
For the molecule `C=C(Cc1ccc(OC)c(OC)c1)c1ccccc1OC(C)=O`, the Activity result in the data set on MDA-MB-231 [1] is “Non-toxic”; in the data set with MCF7 it was “Non-toxic”; in the data set on MDA-MB-231 [3], “Dose-dependent effect”.
For `COc1ccc(C/C=C/c2c(C)cccc2C)cc1OC`, the Activity result in the data set on MDA-MB-231 [1] is “Non-toxic”; in the data set on MDA-MB-231 [3], “Dose-dependent effect”.
Consider `COc1ccc(C(=O)/C=C/c2cc(OC)c(OC)c(OC)c2)cc1OC`, for which the Activity result in the data set on MDA-MB-231 [1] is “Non-toxic”; in the data set on MDA-MB-231 [4], 8.5%; in the data set on MDA-MB-231 [3], “Dose-dependent effect”.
`COc1ccc(/C=C/Cc2ccc(OC)c(OC)c2)cc1`: the Activity result in the data set with MDA-MB-231 [1] was “Non-toxic”; with MDA-MB-231 [2], 13.7%; with MDA-MB-231 [3] it was “Dose-dependent effect”.
For `COc1ccc(/C=C/Cc2cc(OC)c(OC)c(OC)c2)cc1OC`, in that order: “Non-toxic”, 11% and “Dose-dependent effect”.
As to `C=C(Cc1ccc(OC)c(OC)c1)c1ccc(OC)cc1`, the Activity result with MDA-MB-231 [1] is “Non-toxic”; with MDA-MB-231 [3] it was “Dose-dependent effect”.
